Mot1-301 SUMO: blocks SUMOylation pathway, rescuing yeast Mot1-301 growth | S. cerevisiae Mot1-301 growth rescue, ATP luminescence, 38.5C; percent above DMSO median, 100 means doubled | AID 2716 | 320,000 compounds, 1% hits | growth rescue, % at 18.8 µM;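 active means every valid replicate shows activation above 250% relative to neutral control wells; inactive means the rest, any valid replicate at or below 250%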;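 further: OY570 slx delta 5 strain wells were the positive control but not used for scaling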
CSC inhib: cancer stem cell inhibition | cancer stem cell-like cells viability, luminescence | AID 2717 | 300,000 compounds, 1.1% hits | inhibition, % at 7.5 µM; in the data active means inhibition above about 75%; tested in HMLE shEcad cells
WT yeast gro inh: growth inhibition of WT yeast, mitochondrial fusion screen. mitochondrial fusion phenotypic screen, WT strain. inhibition, % at 10 µM. 190,000 compounds, 2.1% hits. AID 1362; in the data active means inhibition above about 58%; tested in S. cerevisiae
T cruzi repl: blocks replication of Trypanosoma cruzi. 300,000 compounds, 1.4% hits. AID 1885. inhibition, % (concentration not given with the values). T. cruzi beta-gal in NIH3T3, luminescence, 90 h;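 active means mean inhibition across valid replicates above about 55%, limit read from the data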;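 further: signal also drops with host cell toxicity which is not excluded here; 0% = plate median of DMSO wells and 100% = zero luminescence signal; higher percent means less beta-gal luminescence so fewer parasites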
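Read-out: Parasite load inhibition, % | Test system: Mouse NIH/3T3 fibroblasts infected with β-gal-expressing T. cruzi Tulahuen C4 | Amount: 5,000 cells/well | Medium: DMEM, 2% fetal bovine serum | Signal: GalScreen β-gal luminescence, detergent lysis, 60 min | Timing: 3 h attach, ≥90 h co-culture | Also added: Tulahuen C4 trypomastigotes, 5000/well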
Beta cell apopt: beta cell apoptosis inhibition; INS-1E cytokine-induced death, ATP luminescence, 48 h; percent of positive-control rescue, neutral wells zero; protection from apoptosis, % (test concentration not listed); 300,000 compounds, 0.8% hits;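 active means Every replicate reaches about 75%, or at least half do and their mean reaches it too, limit read from the data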;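 further: 0% = cytokine-treated negative control wells and 100% = positive control rescue; higher means more ATP so stronger rescue from cytokine killing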
Efflux pump mplx: antifungal efflux pump inhibition, Nile Red retention; S. cerevisiae Candida pump triplex; inhibition, % at 10 µM; 330,000 compounds, 0.44% hits; AID 485275;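 active means plate passing quality check with inhibition over a set limit, or well fluorescence over plate mean plus 4 SD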;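 further: Nile Red retained in pooled yeast measured as flow cytometry median fluorescence; 0% = buffer negative control and 100% = Enniatin B positive control; higher means more Nile Red kept so more efflux inhibition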
Numbers without * were called inactive; ? = inconclusive; . = not tested or not shown; + = active, no number; ! = not active in a repeat. The list is not random: actives were taken first. Their share in the collection is about 4.8%.

SMILES	Mot1-301 SUMO	CSC inhib	WT yeast gro inh	T cruzi repl	Beta cell apopt	Efflux pump mplx
CCN(CC)c1ccc(N=Cc2ccc(N(CC)CC)cc2O)cc1	-4	11	27	74*	63	0
CCCCCCCNC(=O)C1(CC2CC(c3ccc(Cl)cc3)=NO2)CCN(C(=O)OC(C)(C)C)CC1 (configuration not stated)	-24	12	.	26	-3	0
Cc1cc(C)cc(N(C(=O)c2nsc(Cl)c2Cl)C(C(=O)NC2CCCC2)c2ccc(O)cc2)c1 (configuration not stated)	7	7	10	37	-3	0
CSc1ccc(CN2CCC(Cc3ccccc3)CC2)cc1	66	32	.	34	-4	0
CCN(CC)C(c1ccc(F)cc1)c1nnnn1C1CCCCC1 (configuration not stated)	144	-10	7	2	-6	0
O=C(N/N=C\c1ccc(-c2ccc([N+](=O)[O-])cc2)o1)C1COc2ccccc2O1 (configuration not stated)	17	-2	18	59*	-2	0
CSc1ccccc1C(=O)Nc1cc(C)cc(C)c1	10	2	-3	4	4	0
COc1ccccc1C(=O)NCC(=O)NC(C)CCc1ccccc1 (configuration not stated)	340*	-7	.	11	-20	0
N#CCCNS(=O)(=O)c1ccc(C(=O)OCCCOC(=O)c2ccc(S(=O)(=O)NCCC#N)cc2)cc1	-26	-5	.	1	-6	0
Cc1ccccc1N=C(NOCc1ccccc1)c1nonc1N	6	73	32	.	-4	0
CCN1CCN(C(=S)NC(C)c2ccccc2)CC1 (configuration not stated)	104	9	-11	-11	6	-2
CS(=O)(=O)N1CCc2cc(-c3csc(NC(=O)Cc4ccccc4)n3)ccc21	2	28	25	55*	5	0
Cc1ccn2c(NC3CCCCC3)c(-c3cccc(-c4cccc(Cl)c4)c3)nc2c1	-14	102*	.	43	-1	0
Cc1ccc(OCC(=O)Nc2ccc(O)c(-c3nc4ccccc4o3)c2)cc1	-4	-8	11	6	7	0
N#C/C(=C/c1cn(-c2ccccc2)nc1-c1cccc(OCc2ccccc2)c1)C(=O)NCCCn1ccnc1	11	?	12	60*	4	0
COc1ccc2[nH]c(C(=O)N/N=C/c3ccc(O)cc3O)cc2c1	-16	100*	.	?	121*	0
O=C(CSc1cccc[n+]1[O-])CSc1cccc[n+]1[O-]	-26	7	-7	67*	.	0
CC1(C(=O)OCC(=O)c2c[nH]c3ccccc23)CC1(Cl)Cl (configuration not stated)	-6	-1	67*	9	0	0
Cc1ccc(-n2cc(C(=O)c3ccc(F)cc3)nn2)cc1Cl	-6	-5	68*	0	2	0
Cc1cc(C)c2sc(N(CCN(C)C)C(=O)c3cc(Cl)sc3Cl)nc2c1	4	7	18	51	-9	0
COc1ccc(-c2cnnc(N/N=C/c3ccc(O)c(O)c3)n2)cc1	111	57	8	-18	15	0
CCCN(CCC)C(=O)Cn1c(=O)n(CCCCC(=O)NCc2ccco2)c(=O)c2ccccc21	294*	-4	-1	7	-6	0
COc1ccc(N2CCN(C(CNC(=O)C(=O)NCCCn3ccnc3)c3cccnc3)CC2)cc1 (configuration not stated)	-7	-10	2	63*	1	0
c1ccc(SCCc2ccncc2)cc1	21	-4	-11	28	-1	0
Cc1cc2c(n1-c1ccc(Br)cc1)CC(C)(C)CC2=O	9	-11	14	58*	.	0
SMILES	Mot1-301 SUMO	CSC inhib	WT yeast gro inh	T cruzi repl	Beta cell apopt	Efflux pump mplx
C=C(C)CSc1nc2sc3c(c2c(=O)n1C1CCCCC1)CCN(C)C3	-11	23	.	59*	-4	0
CN(CC(=O)Nc1ccc(Cl)c(Cl)c1)CC(=O)Nc1ccc2c(c1)OCO2	-21	80*	.	.	1	0
CCn1cc(Cl)c(C(=O)Nc2ccccc2C(N)=O)n1	.	-5	7	2	4	0
C=CCC1(C#N)C(SC)=NC2=C(C(=O)CC(C)(C)C2)C1c1ccc(Br)cc1 (configuration not stated)	34	19	74*	32	.	1
CCCC1CCC(c2nc(-c3cccnc3)no2)CC1 (configuration not stated)	24	-11	31	-17	6	0
O=[N+]([O-])c1ccc2nc(-[n+]3c(-c4ccccc4)cc(-c4ccccc4)cc3-c3ccccc3)[nH]c2c1	-8	31	38	58*	45	1
CCNC(=S)N(CCc1ccccc1C)Cc1cc2cc(OC)c(OC)cc2[nH]c1=O	-12	15	-15	41	-6	0
Sc1nnc(-c2ccc(Cl)cc2)n1Cc1ccccc1	-13	76*	.	.	6	0
Cc1ccc2c(C)nc(Nc3nc(CSc4nc5ccccc5[nH]4)cc(=O)[nH]3)nc2c1	27	61	10	28	90*	0
COc1ccc(S(=O)(=O)N2CCC[C@H]2C(=O)NC2=NCCS2)cc1	.	-10	66*	-9	-1	0
Cc1noc(C)c1CSc1nc2ccccc2n1CCc1ccccc1	-1	2	21	29	5	0
CN1CCN(C2=Cc3ccc(Cl)cc3Sc3ccc(F)cc32)CC1	28	121*	51	32	9	0
Cc1cc(NC(=O)CSCC(=O)N(c2cccc(Cl)c2)C(C(=O)NC2CCCCC2)c2ccc(O)c(O)c2)no1 (configuration not stated)	1	0	-10	16	2	0
COCCCN(C(=O)CSCc1c(C)noc1C)c1c(N)n(Cc2ccccc2)c(=O)[nH]c1=O	-2	-8	.	-21	2	0
CCc1nn(C(C)C(=O)N2CC(C)CC(C)C2)c(=O)c2cc3occc3n12 (configuration not stated)	-22	-1	.	10	-6	0
CCc1cc2c(=O)c(-c3ccc4c(c3)OCCO4)coc2c(CN2CCCCC2C)c1O (configuration not stated)	-1	24	3	56*	7	0
CC1(C)OC(C(O)(c2ccccc2)c2ccccc2)[C@@H](C(O)(c2ccccc2)c2ccccc2)O1 (some centres not stated)	23	108*	.	1	32	0
O=C(Nc1cccc(F)c1)C1C2C=CC3(CN(CCCN4CCOCC4)C(=O)C13)O2 (configuration not stated)	6	.	12	0	-3	0
COc1ccc(-n2sc3c(c2=S)-c2cc(OC)ccc2NC3(C)C)cc1	6	129*	22	32	6	0
O=C(COc1ccccc1)NCC(=O)N1CCCCCC1	-9	.	.	.	-1	0
Cc1c(NC(=O)c2ccc(C(C)(C)C)cc2)cccc1[N+](=O)[O-]	-8	.	5	12	10	0
Cc1ccc(CSC(Nc2ccc(F)cc2)=C(C#N)C#N)cc1	252	7	47	-27	117*	0
Cc1cccc2sc(N(CCN(C)C)C(=O)/C=C/c3cccs3)nc12	-2	36	13	22	15	0
O=C(Nc1ccc(S(=O)(=O)Nc2cnc3ccccc3n2)cc1)c1cccc(OC(F)F)c1	-5	-3	.	5	-2	0
O=C(COC(=O)c1ccc(F)c(S(=O)(=O)N2CCCCC2)c1)NCc1ccc(F)cc1	-9	-9	10	-7	1	0
Cc1ccc2oc(-c3ccc(NC(=O)c4cccnc4)cc3)nc2c1	-20	.	31	1	86*	0
Clc1ccc(OCCSCc2nc3ccccc3[nH]2)cc1	10	12	79*	12	-4	0
Cc1cc(C(=O)N/N=C/c2ccc(-c3cccc(Cl)c3)o2)n[nH]1	7	-13	.	7	-1	0

Bioassay records: PubChem BioAssay, several laboratories
